Assay [1] has as its target T1, Cholecystokinin receptor type A (Rattus norvegicus, UniProt P30551).
T1 sequence (P30551 whole entry): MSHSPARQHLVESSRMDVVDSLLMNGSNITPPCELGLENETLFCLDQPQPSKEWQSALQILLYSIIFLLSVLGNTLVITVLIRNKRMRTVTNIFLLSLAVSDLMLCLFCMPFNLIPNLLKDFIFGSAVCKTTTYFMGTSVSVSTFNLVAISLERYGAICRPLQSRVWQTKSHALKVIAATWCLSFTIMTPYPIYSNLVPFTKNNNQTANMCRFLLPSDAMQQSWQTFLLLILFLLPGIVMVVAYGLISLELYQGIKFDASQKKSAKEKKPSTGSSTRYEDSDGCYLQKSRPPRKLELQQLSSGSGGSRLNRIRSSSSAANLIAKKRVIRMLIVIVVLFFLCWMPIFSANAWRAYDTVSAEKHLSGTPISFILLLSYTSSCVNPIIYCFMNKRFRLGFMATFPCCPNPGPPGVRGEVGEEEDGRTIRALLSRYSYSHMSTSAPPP
In words: Half-maximal inhibition of [125I]CCK-33 binding to cholecystokinin A receptor from rat pancreatic tissue.

A short description of assay [2]: Ratio of IC50 CCK(pancreas)/ IC50BZD (brain). In kind it is functional.
The target of assay [3] is GABA-A receptor; anion channel. In words: Inhibition of [3H]flunitrazepam binding to GABA-A benzodiazepine receptor of guinea brain. Also noted: species or system Cavia porcellus.
A further assay relates to Mus musculus. Briefly: Ability to antagonize CCK-8 inhibition of charcoal meal gastric emptying in mice, after oral administration. In kind it is functional. The settings on record: Stomach. A digest of the protocol:
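Mice dosed orally with test compound at one or more dose levels (N ≥ 10/dose) 1 h before CCK-8 (80 μg/kg, sc). CCK-8 given 5 min before a charcoal meal. Gastric emptying measured 5 min after the meal.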

The target of assay [4] is GABA-A receptor; anion channel. In words: Inhibition of [3H]diazepam binding to GABA-A benzodiazepine receptor of rat brain.
Assay [5] in a line: Ratio of IC50 CCK (pancreas)/ IC50 BZD (brain). The class given is functional.

Regarding `CN1C(=O)[C@H](N)N=C(c2ccccc2)c2ccccc21`, the IC50 in assay [1] was > 100 µM; in assay [3], 8.5 µM. In assay [2], the Ratio is >11.
Turning to `CN1C(=O)[C@H](NC(=O)c2ccc(Br)cc2)N=C(c2ccccc2)c2ccccc21`, the Ratio in assay [2] stood at 0.05. This compound also came in with an IC50 in assay [3] of 15 µM.
Consider `CN1C(=O)[C@@H](NC(=O)c2ccc(Br)cc2)N=C(c2ccccc2)c2ccccc21`, for which the values for the IC50 in assay [1] and in assay [3] were 0.0029 µM and > 100 µM, respectively. This compound also displayed an ED50 in the assay with Mus musculus of 0.4 mg/kg. Also, the Ratio in assay [2] was <1e-05.
Consider `O=C(NC1N=C(c2ccccc2)c2ccccc2NC1=O)c1cc2ccccc2[nH]1` (centres undefined), for which the IC50 in assay [1] was 0.0047 µM; in assay [4], > 100 µM. The compound also yielded an ED50 in the assay on Mus musculus of 0.4 mg/kg. Also, in assay [5], the Ratio is on record as <4.7e-05.
As to `CN1C(=O)CN=C(c2ccccc2)c2ccccc21`, the IC50 in assay [1] came out at 24.6 µM; in assay [4], 0.065 µM. Besides, in assay [2], the Ratio came out at 378.
On to `CN1C(=O)CN=C(c2ccccc2F)c2ccccc21` [RO-054520], for which the IC50 in assay [1] was 42 µM; in assay [4], 0.024 µM. Besides, in assay [2], the Ratio is given as 1750.

For the origin of these results see ChEMBL document CHEMBL1124015, “Methods for drug discovery: development of potent, selective, orally effective cholecystokinin antagonists” (J Med Chem, 1988).
